Bioassay records as filed in PubChem BioAssay.
This is a sample that favours compounds with a hit; in the whole collection about 5.4% have one here.
E coli WT exp = growth inhibitors of E. coli BW25113 wild type. OD600 absorbance. growth inhibition, % at 100 µM. 98,000 tested, 0.15% active;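 active means growth inhibition above about 50% at one test dose, limit read from the data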;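 further: growth measured after 20 h incubation at 37 °C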
PostGolgi ctrl = growth of the yeast control strain, post-Golgi counter-screen; efflux-deficient yeast background strain, growth absorbance A615, 16 h; inhibition, % at 10 µM; 98,000 tested, 5% active
HePTP inhibitor = inhibitors of human HePTP phosphatase. P35236. recombinant HePTP phosphatase activity, OD absorbance. inhibition, % at 20 µM. 110,000 tested, 0.64% active; in the data active means inhibition above about 50%;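 further: plate controls were vehicle for no effect and reference inhibitor for full effect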
tolC growth inh = growth inhibitors of E. coli BW25113 tolC mutant. OD615. growth inhibition, % at 10 µM (by protocol). 65,000 tested, 2.2% active. AID 573;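 active means growth inhibition at or above a cutoff equal to the mean over every tested compound plus 3 SD, cut at about 60% in these data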;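 further: growth measured after 20 h incubation at 37 °C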
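Doses: one dose of 10 µM final / Material: E. coli BW25113 ΔtolC::kan, tolC deletion mutant strain / Buffer or medium: LB with kanamycin 50 µg/mL / Evaluation: percent growth inhibition / Detection: optical density read at 615 nm / Incubation: 37 °C, 20 h exposure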
PLAP act = activates human placental alkaline phosphatase | purified PLAP enzyme, luminescent substrate read-out; stronger effect = higher value | 96,000 tested, 1.2% active | AID 696 | activation fold at 20 µM | P05187; in the data active means activation fold above about 2
Target sequence (P05187 whole entry, looked up): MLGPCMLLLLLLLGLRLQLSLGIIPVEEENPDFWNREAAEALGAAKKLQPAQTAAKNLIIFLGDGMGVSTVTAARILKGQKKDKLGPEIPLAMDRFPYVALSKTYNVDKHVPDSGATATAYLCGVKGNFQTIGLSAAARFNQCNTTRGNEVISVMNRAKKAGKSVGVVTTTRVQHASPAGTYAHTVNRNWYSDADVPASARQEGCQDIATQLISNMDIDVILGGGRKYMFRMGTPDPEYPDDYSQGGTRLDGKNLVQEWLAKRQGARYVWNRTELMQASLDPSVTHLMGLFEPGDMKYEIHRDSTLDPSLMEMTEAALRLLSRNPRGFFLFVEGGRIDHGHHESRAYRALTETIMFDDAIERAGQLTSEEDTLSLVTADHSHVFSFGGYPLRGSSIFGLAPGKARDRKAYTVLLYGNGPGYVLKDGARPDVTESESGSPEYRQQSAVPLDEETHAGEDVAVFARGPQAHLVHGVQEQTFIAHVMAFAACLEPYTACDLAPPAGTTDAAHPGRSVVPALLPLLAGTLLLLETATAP
PostGolgi yeast = growth inhibition of a yeast mutant, post-Golgi transport screen. 98,000 tested, 0.9% active. post-Golgi transport phenotypic cell assay. inhibition, % at 10 µM;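 further: yeast cells grown in 1536-well plates; yeast grown about 18 h at 30C before absorbance read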
* marks the source's active call; other numbers are inactive results; . = no result shown. Unless noted, no stated cut-off is given here; in the data, active means inhibition above about 30%; inactive means the rest.

SMILES	E coli WT exp	PostGolgi ctrl	HePTP inhibitor	tolC growth inh	PLAP act	PostGolgi yeast
CCOC(=O)C(C)Oc1nc(Oc2ccccc2)nc(N(C)C)n1 (stereo not drawn)	-9.0	14.6	3.1	10.4	1.6	0.5
Nc1nc(SCC(=O)NCCCO)nc2sc3c(c12)CCC3	11.0	-0.6	-5.8	-11.6	1.2	2.7
Cc1nn(Cc2cccc(F)c2)c(C)c1NC(=O)c1ccc(COc2ccccc2Cl)cc1	-12.0	24.5	.	.	2*	-15.9
COc1ccc(C(=O)N=Nc2c(O)n(CN(C)C)c3ccc(Br)cc23)cc1	.	.	86.8*	.	.	.
CC(C)(C)c1ccc(Cn2nnc3c(=O)[nH]c(C4CCN(C(=O)Cc5cccs5)CC4)nc32)cc1	0.0	-5.7	8.6	-3.2	1.5	-0.4
O=C(c1ccco1)N1CCN(C(=O)C(Sc2ccccc2)c2ccccc2)CC1 (stereo not drawn)	2.0	1.1	-5.8	19.2	1.9	9.8
Cn1cccc1/C=N/n1c(-c2ccc(C(C)(C)C)cc2)n[nH]c1=S	4.0	36.8*	.	.	0.9	18.5
COc1ccc(S(=O)(=O)n2cnc3ccccc32)cc1OC	.	.	5.9	.	.	.
COc1ccc(-n2c(-c3ccccc3)nc(=S)c3c2CCCC3)cc1	2.0	64.3*	.	.	1	-0.5
CCCC(=O)NC(C)c1nc2ccccc2[nH]1 (stereo not drawn)	6.0	11.0	.	.	1	-2.6
Cc1ccnc(N2CCC(C(=O)Nc3ccc(Oc4ccccc4)cc3)CC2)n1	-2.0	0.3	8.4	-19.1	1	-6.5
O=C(NC(=S)NC1CCSC1=O)c1ccccc1Cl (stereo not drawn)	-3.0	7.0	.	.	1.8	4.0
O=C(O)c1cc2nc(-c3ccccc3)cc(-c3ccccc3)n2n1	.	.	6.3	.	.	.
COc1ccc(CN2CCN(Cc3ccccc3C(F)(F)F)CC2)cc1Br	.	.	2.0	.	.	.
CNC(=S)NNC(=O)Cn1ccc(C)n1	-1.0	3.0	.	.	1.4	8.0
CCCCN(CC)S(=O)(=O)c1ccc(C(=O)Nc2nnc(CSC)o2)cc1	12.0	9.2	15.8	98.5*	1.2	-6.8
O=C1CCC(=O)N1c1ccc(CSc2nc3ccccc3[nH]2)cc1	5.0	14.0	3.7	2.2	1	3.1
O=C(Nc1nnc(-c2cccs2)o1)c1cccc(Oc2ccccc2)c1	29.0	21.9	2.9	97.0*	1.4	34.1*
Cc1ccc(/C=N/n2nnnc2N)o1	7.0	2.8	2.9	11.9	0.9	-6.1
CC(C)c1ccc(-c2cc(C(=O)N3N=C(C(F)F)CC3(O)C(F)F)c3ccccc3n2)cc1 (stereo not drawn)	-15.0	23.4	.	.	2.1*	1.4
COc1ccc(CN(CC(=O)NCC2CCCO2)C(=O)CNS(=O)(=O)c2ccc(C)cc2)cc1 (stereo not drawn)	-5.0	-0.7	6.3	1.6	.	2.0
Cc1ccc(S(=O)(=O)c2c(N)n(/N=C/c3ccco3)c3nc4ccccc4nc23)cc1	-14.0	41.5*	7.0	14.9	1.6	8.9
c1nc(N2CCCCC2)c2[nH]cnc2n1	9.0	-3.9	0.6	-8.3	1.2	-2.4
Cc1ccccc1OCC(=O)NCCN1CCCC1	-3.0	34.9*	-1.1	-8.9	1.1	-3.5
CCOc1ccc(-c2nc(N)ncc2-c2ccccc2)c(O)c1	2.0	49.8*	-2.3	34.3	1	-2.8
SMILES	E coli WT exp	PostGolgi ctrl	HePTP inhibitor	tolC growth inh	PLAP act	PostGolgi yeast
c1ccc(COc2ccc(Nc3ncnc4nc[nH]c34)cc2)cc1	-5.0	69.9*	-1.1	3.3	2.3*	-1.2
O=C(COc1ccc(Cl)cc1Cl)NCCSc1ccc(Cl)cc1	-7.0	43.1*	.	.	0.9	-0.7
COCCNC(=O)C(c1ccc(C)o1)N(C(=O)c1snc(C(N)=O)c1N)c1cccc(C)c1 (stereo not drawn)	-3.0	3.3	6.2	-13.2	1.8	4.0
O=C(Oc1c(Cl)cc(Cl)c2cccnc12)N1CCOCC1	3.0	21.6	9.8	-10.2	1	14.2
COc1cccc(C2/C(=C(/O)c3ccc(C)cc3)C(=O)C(=O)N2Cc2ccco2)c1 (stereo not drawn)	.	.	10.5	76.8*	.	.
COCC(=O)N(C)C1(c2nnnn2CCOC(=O)Nc2ccc(Cl)cc2)CCCC1	-11.0	-2.8	1.0	-2.1	0.9	-3.1
CCCCCc1nc(-c2nonc2N)no1	11.0	3.8	.	.	0.9	-3.1
CC/C(C)=C1\SC(N2CCN(c3cccc(C(F)(F)F)c3)CC2)=NC1=O	2.0	32.0*	.	.	0.9	16.0
COC(=O)c1c(N)sc(C)c1-c1ccccc1	.	.	8.1	.	.	.
Cc1ccc(Cn2ccc(=O)c(OCc3ccccc3)c2C)cc1	9.0	8.6	.	.	0.9	-5.8
COC(=O)c1ccccc1NC(=O)Nc1ccc2c(c1)OCO2	2.0	6.5	.	.	0.7	-1.1
Cc1nn(C(C)C(=O)N2CCc3ccccc3C2)c(=O)c2cc3occc3n12 (stereo not drawn)	1.0	1.2	1.5	0.8	1.6	11.1
O=C(NC(=S)NCCc1ccccc1)c1ccccc1	-4.0	17.4	-1.4	.	0.8	3.2
O=C(NCc1ccco1)c1sc(=S)n2c1[nH]c(=O)c1ccccc12	11.0	32.3*	20.2	99.7*	1.3	-6.8
O=C(Cn1nnc(-c2ccc(Cl)cc2)n1)NC1CC2CCC1C2 (stereo not drawn)	-8.0	15.2	-1.1	12.2	0.9	36.6*
COc1ccccc1N1CCN(Cc2nc(N)nc(Nc3ccc(C)c(Cl)c3)n2)CC1	3.0	2.1	10.4	69.0*	1.5	-10.6
CCOC(=O)C1=C(C)NC2=C(C1c1ccc([N+](=O)[O-])cc1)S(=O)(=O)c1ccccc12 (stereo not drawn)	-1.0	18.4	.	.	1.1	1.2
NS(=O)(=O)c1ccc(NC(=O)c2ccccc2Cl)cc1	-4.0	5.5	.	.	1	4.7
O=C(C#Cc1ccccc1)c1ccc([N+](=O)[O-])cc1	2.0	35.6*	.	.	0.6	10.6
O=S(=O)(c1cccs1)N1CCN(Cc2nc3ccccc3s2)CC1	-5.0	23.0	-6.8	16.4	0.8	-10.6
COc1ccc(/C=N/NS(=O)(=O)c2ccccc2)cc1OC(=O)c1ccc(C)cc1	-11.0	6.0	.	.	1.3	4.5
CCOC(=O)N1CCC2(CC1)C(C#N)=C(N)Oc1c2sc2nc(C)cc(C)c12	-3.0	55.1*	2.5	40.3	0.9	10.1
COc1ccc(Cl)c(S(=O)(=O)N2CCCC2)c1	-3.0	-1.6	-2.4	-2.2	1.1	-10.2
CC(C)N1CC(O)=C(c2ccccc2)C1=N	5.0	5.2	1.2	-1.5	0.9	-17.3
Cc1ccc(C(=O)Nc2ccc(Br)c(C(F)(F)F)c2)cc1	4.0	26.7	.	.	1	35.6*
Cc1[nH]c2c(C)cccc2c1CCNC(=O)c1ccc2c(c1[N+](=O)[O-])C(=O)c1ccccc1C2=O	-8.0	39.9*	.	.	1.4	11.3
Cc1cccc(NC(=O)c2cc3n(n2)C(C(F)(F)F)CC(c2ccc4c(c2)OCO4)N3)c1 (stereo not drawn)	-13.0	57.8*	12.5	68.4*	0.9	8.7
O=C(CSc1nc2nc(-c3cccs3)cc(C(F)(F)F)c2c(=O)[nH]1)NCc1ccco1	-13.0	-0.9	12.1	91.2*	1.1	11.2
Fc1ccc(C(c2nnnn2Cc2cccs2)N2CCN(C3CCCCC3)CC2)cc1 (stereo not drawn)	4.0	3.1	9.4	-3.8	2.1*	4.2
CCN1C(=O)CC(N2CCC(C(=O)N3CCOCC3)CC2)C1=O (stereo not drawn)	-1.0	4.0	5.1	-13.8	0.9	-6.6
